# Sampled rows, rich in hits. Any-hit rate of the full collection: about 2.1%.
# CRFR2-BP antag – antagonists of CRF-BP/CRF-R2 complex, primary screen, cell-based, HEK293, calcium dye fluorescence, uHTS | AID 588475, 2011 | hit rate 0.59% among 350,000 | CRF-induced calcium fluorescence | inhibition, % at 11.8 µM;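 active = inhibition of the ligand-induced calcium signal above about 50% at the single tested concentration, limit read from the data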
# IMP-1 inhibitor – IMP-1 metallo-beta-lactamase inhibitors, primary screen, biochemical, epi-absorbance readout, Pseudomonas aeruginosa enzyme. inhibition, % at 5.6 µM. hit rate 0.45% among 290,000. purified IMP-1, nitrocefin hydrolysis, epi-absorbance fluorescence. metallo-beta-lactamase IMP-1 (Pseudomonas aeruginosa);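 active = inhibition above the mean plus 3 SD of all compounds in the same screening run, cut at about 4.5% in these data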;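 note: 0% = IMP-1 with DMSO and 100% = DMSO wells lacking enzyme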
#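 System – purified recombinant IMP-1 beta-lactamase · Input – IMP-1 dispensed at 0.2 nM · Timing – 15 min preincubation plus 25 min reaction at 25 °C · Signal – Epi-absorbance fluorescence, 480 nm excitation, 530 nm emission · Measure – percent IMP-1 inhibition derived from blank-referenced optical density · Controls – Enzyme-plus-DMSO low control, enzyme-free DMSO high control · Replication – singlicate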
# TRPN1 ag – zebrafish TRPN1 channel agonists, primary screen, cell-based, HEK293, calcium fluorescence | transient receptor potential cation channel N1 (TRPN1/NompC), Danio rerio | HEK293 zebrafish TRPN1-YFP, Fluo-8 calcium fluorescence; 100% = response to 87 µM carbachol | activation, % at 3 µM | hit rate 0.18% among 220,000;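 active = activation above its plate's cutoff, the mean activation of test wells on that plate plus 3 SD, cut at about 19% in these data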;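 note: 0% = DMSO alone and 100% = 87 µM carbachol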
#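 Material: zebrafish TRPN1-YFP in HEK293 cells; Doses: single test compound dose, 3 µM nominal, 0.3% DMSO; Timing: dye loading 1 h at 37 °C, then 30 min room temperature; Technique: intracellular calcium fluorescence with Fluo-8; Benchmarks: high carbachol 87 µM, low DMSO alone.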
# TRPML3 ag – human TRPML3 channel agonists, primary screen, cell-based, HEK293 TRPML3-YFP, Fluo-8 calcium fluorescence, 3 µM; Mucolipin-3 (Homo sapiens), Q8TDD5; 100% = the carbachol control signal; activation, % at 3 µM; hit rate 0.29% among 220,000; AID 1448, 2008;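 active = activation above its plate's cutoff, the mean activation of the plate's test wells plus 3 SD, cut at about 12% in these data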;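 note: 0% = DMSO only wells and 100% = carbachol wells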
# Target sequence (Q8TDD5 whole entry, looked up): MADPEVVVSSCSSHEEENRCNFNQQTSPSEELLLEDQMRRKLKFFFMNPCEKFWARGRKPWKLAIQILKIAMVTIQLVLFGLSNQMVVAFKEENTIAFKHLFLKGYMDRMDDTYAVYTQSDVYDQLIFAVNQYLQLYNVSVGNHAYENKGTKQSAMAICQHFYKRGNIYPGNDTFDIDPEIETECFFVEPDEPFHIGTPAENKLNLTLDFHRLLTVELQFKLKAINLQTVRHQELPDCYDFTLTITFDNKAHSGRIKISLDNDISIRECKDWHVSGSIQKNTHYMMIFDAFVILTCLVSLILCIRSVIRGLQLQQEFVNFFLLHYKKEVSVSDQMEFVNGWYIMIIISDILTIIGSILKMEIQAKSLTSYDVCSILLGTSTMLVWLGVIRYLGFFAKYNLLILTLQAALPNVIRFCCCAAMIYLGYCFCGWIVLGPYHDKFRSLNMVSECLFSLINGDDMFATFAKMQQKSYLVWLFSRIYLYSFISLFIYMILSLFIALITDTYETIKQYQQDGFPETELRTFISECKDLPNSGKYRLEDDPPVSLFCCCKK
#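 Test system – HEK293 line with stable expression of human TRPML3-YFP channel · Control set – carbachol 87 µM final as high control (100%), DMSO as low control (0%) · Signal – Fluo-8 calcium dye fluorescence, ex 470-495, em 515-575 nm · Incubation – 1-h 37 °C dye load, 5-s basal, 120-s post-compound reads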
# VIM-2 inhibitor – VIM-2 metallo-beta-lactamase inhibitors, primary screen, biochemical, epi-absorbance readout, Pseudomonas aeruginosa enzyme; hit rate 0.89% among 290,000; purified VIM-2, nitrocefin hydrolysis, epi-absorbance fluorescence; inhibition, % at 5.6 µM;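 active = inhibition above the mean of all tested compounds plus 3 SD, cutoff set per screening run, cut at about 7.5% in these data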;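 note: red hydrolysis product quenches plate fluorescence so inhibitors raise well fluorescence; 0% = enzyme with DMSO and 100% = DMSO without enzyme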
# CRFBP-R2 agonist – agonists of CRF-BP/CRF-R2 complex, primary screen, cell-based, HEK293, calcium dye fluorescence, uHTS | hit rate 0.46% among 350,000 | calcium dye fluorescence (FLIPR); percent of saturating CRF peptide response | activation, % at 13.2 µM | CRF-binding protein / CRF receptor 2 complex (human);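 active = activation of at least 50%, plus an integration ratio under a set limit after plate pattern correction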;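 note: plate controls were neutral control wells without compound for no effect and CRF at EC100 for full effect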
# Starred values were filed as active, the others as inactive; x = not tested or not shown.
SMILES,CRFR2-BP antag,IMP-1 inhibitor,TRPN1 ag,TRPML3 ag,VIM-2 inhibitor,CRFBP-R2 agonist
O=C(NC1CCSC1=O)C1CC(=O)N(c2ccc(F)cc2)C1 (stereo not drawn),-6,-5,x,x,-6,-1
CCOc1cc2c(C#N)c(N3CCNCC3)nc(N)c2c(N)n1,14,-2,0,0,8.7*,2
COc1ccc(OCc2cccc(C(=O)NN)c2)cc1,-5,-4,-1,0,-6,-1
COc1ccc(-c2n[nH]c(=S)n2Cc2ccccc2)cc1OC,0,-1,x,x,7.8*,1
O=C(COc1ccc2c3c(c(=O)oc2c1)CCC3)N1CCCCC1,1,-2,x,x,12*,0
O=C(c1cc(COc2cccc(C(F)(F)F)c2)on1)N1C[C@@H]2CCC[C@H]1C2,13,0,x,x,-4,0
NC(=O)CN1CCN(C(=O)NC2CCCCC2)CC1,-8,-5,2,1,-3,6
CC1(C)C2CC=C(/C=N/NC(=O)c3ccccc3O)C1C2 (stereo not drawn),59*,-3,0,0,-5,47
CCOC(=O)/C=C/C(=O)OCC(=O)Nc1ccc([N+](=O)[O-])cc1,16,-2,1,0,-2,-1
COc1ccc(NC(=O)CSc2ccc3c4c(cccc24)C(=O)c2ccccc2-3)cc1,-112,-1,5,4,0,104*
C=CCn1c(-c2cccn(Cc3cccc(Cl)c3)c2=O)n[nH]c1=S,-8,0,0,1,3,-2
C/C=C(\C)C(=O)OC1CC(C)(C)C[C@H]2C3=CC[C@@H]4[C@@]5(C)CCC(O[C@@H]6O[C@@H](C(=O)O)[C@@H](O)C(O[C@@H]7OC[C@H](O)[C@@H](O)[C@@H]7O[C@@H]7OC(CO)C(O)[C@@H](O)[C@@H]7O)C6O[C@@H]6OC(CO)C(O)C(O)C6O)[C@@](C)(CO)[C@@H]5CC[C@]4(C)[C@]3(C)CC(O)[C@@]12CO (stereo partly drawn),-23,x,x,x,x,78*
C=CCNC(=S)NNC(=O)c1ccc(OCCC)cc1,18,-7,0,0,-7,0
CCc1cccc(Nc2c3c(nc4ncnn24)CCC3)c1,1,-4,0,0,9.9*,-1
Cc1c(Br)c(C(=O)N2CCc3ccccc32)nn1C,-3,10*,-1,0,-5,-1
O=c1oc2c(CN3CCCCC3)c(O)ccc2cc1-c1nc2ccccc2[nH]1,-71,x,x,x,x,97*
CCC(=O)N1c2ccccc2-c2nnc(SC)nc2OC1c1ccc(OC)c(OC)c1 (stereo not drawn),1,-2,0,0,2,-3
Cc1c(CCC(=O)O)c(=O)oc2c(C)c3occ(-c4ccc(Br)cc4)c3cc12,11,24*,x,x,4,-2
CCOC(=O)N1CCC(NC(=O)CS(=O)Cc2nc(-c3ccccc3C)oc2C)CC1 (stereo not drawn),20,-1,x,x,-1,1
Cc1cc(C)nc(/N=C(\N)Nc2ccc(OCCC(C)C)cc2)n1,-35,1,x,x,1,75*
COc1ccc2ccccc2c1/C=N/N1C(=O)CSC1=S,9,22*,1,0,0,0
CC1(C)Cc2c(sc(NC(=O)C(=O)NCCCN3CCOCC3)c2C(N)=O)CO1,-8,-3,x,x,-4,1
COc1ccccc1N1CCN(C(=O)/C=C/c2cccs2)CC1,80*,-3,0,0,-4,-1
O=C(O)c1cc(O)c2c(c1)C(=O)c1cccc(O)c1C2=O,-41,4.6*,2,3,7,49
CC(C)c1cc(C(=O)OCC(=O)N2CCN(C(=O)c3ccco3)CC2)c(O)c(C(C)C)c1,-11,-2,x,x,-1,0
SMILES,CRFR2-BP antag,IMP-1 inhibitor,TRPN1 ag,TRPML3 ag,VIM-2 inhibitor,CRFBP-R2 agonist
Cc1ccc(C2(C)CC(C)(C)N(C(=O)CSc3nnc(C)s3)c3ccccc32)cc1 (stereo not drawn),115*,-2,-1,0,-3,-2
CCN(Cc1ccccc1)C(=O)c1cc2c(=O)oc3ccc(C)cc3c2s1,21,-4,0,-1,1,0
O=C(O)c1ccc(N2C(=O)c3cccc(Oc4ccc(Cl)cc4)c3C2=O)cc1,7,17*,-1,0,6,-1
COc1ccc(/C=C2/SC(=O)N(CCC(=O)Nc3ccc(C)cc3)C2=O)cc1OC,x,0,1,1,-1,x
Oc1ccccc1N=Cc1c(O)ccc2ccccc12,-113,-2,11,5,-2,123*
CCOc1ccc(S(=O)(=O)N2CCN(S(=O)(=O)c3ccc(C(C)=O)cc3)CC2)cc1,2,-2,x,x,-3,-1
COc1cc(/C=C2/C(=O)c3cccc([N+](=O)[O-])c3C2=O)c(Br)cc1O,39,1,-1,0,1,6
CC(C)Oc1cccc(C(=O)N/N=C/c2coc3ccccc3c2=O)c1,1,5.3*,x,x,-7,-1
CC[C@H](C)[C@H](NC(=O)OCc1ccccc1)C(=O)OCC(=O)Nc1ccc(N2CCOCC2)cc1,-16,x,x,x,x,-1
COc1ccccc1CCNC(=O)CCn1nc(C)c2c(C)n(-c3ccccc3)nc2c1=O,76*,-3,x,x,-2,0
COc1ccc(C(=O)N/C(=C\c2cn(C)c3ccccc23)C(=O)NCCN2CCOCC2)cc1OC,-12,-1,x,x,0,0
O=C(/C=C/c1cn(-c2ccccc2)nc1-c1cccnc1)c1ccco1,10,-3,-2,-2,-2,-1
O=C(Nc1ccc(C(=O)N2CCCC2)cc1)c1ccccc1F,66*,-5,1,0,-4,1
CN(Cc1cccnc1)C(=O)CCCc1c[nH]c2ccccc12,0,-3,x,x,-2,-3
CC1CCc2c(C(=O)Nc3ccc(N4CCOCC4)cc3)csc2C1 (stereo not drawn),-8,-1,-2,1,-1,-4
CN(CC1CCOCC1)C(=O)CC1C(=O)NCCN1Cc1cccc(C(F)(F)F)c1 (stereo not drawn),-3,-3,x,x,-4,1
N/C(=N/OC(=O)c1ccccc1Cl)c1ncc([N+](=O)[O-])s1,-1,-1,1,1,1,-1
Cc1cccc(NC(=O)Cc2ccc(NC3=NC4CS(=O)(=O)CC4S3)cc2)c1 (stereo not drawn),60*,-5,x,x,-2,-2
Cc1cc(C)cc(N(C(C)C(=O)NCc2ccc3c(c2)OCO3)S(C)(=O)=O)c1 (stereo not drawn),16,-2,-3,-1,-2,1
O=C(Cn1cnc2scc(-c3cccc([N+](=O)[O-])c3)c2c1=O)NCc1ccco1,21,0,-1,1,4,-2
CCCCc1cc(=O)oc2c(C)c(OCC(=O)NCCN3CCOCC3)ccc12,-12,1,x,x,5,4

# Bioassay records from PubChem.
